Measured values published in PubChem BioAssay.
Calls of active or inactive are those of the source.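 How the source made its calls: active means potentiation averaged over duplicate wells exceeding buffer-only control mean by more than 3 SD; inactive means the rest.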

molecular target: Potassium voltage-gated channel subfamily KQT member 1 (Homo sapiens) (UniProt P51787); experiment: KCNQ1 potassium channel potentiators, confirmation, FluxOR thallium flux, CHO cells, duplicates (AID 493007); details: KCNQ1 cell line, FluxOR thallium flux fluorescence, at 10 µM; active compounds read high, % of reference activator effect, buffer zero;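 on outcome: cells depolarized by a potassium plus thallium sulfate stimulus after compound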;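 on potentiation: 0% = buffer-only wells and 100% = R-L3 activator control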
Sequence (P51787 whole entry, looked up): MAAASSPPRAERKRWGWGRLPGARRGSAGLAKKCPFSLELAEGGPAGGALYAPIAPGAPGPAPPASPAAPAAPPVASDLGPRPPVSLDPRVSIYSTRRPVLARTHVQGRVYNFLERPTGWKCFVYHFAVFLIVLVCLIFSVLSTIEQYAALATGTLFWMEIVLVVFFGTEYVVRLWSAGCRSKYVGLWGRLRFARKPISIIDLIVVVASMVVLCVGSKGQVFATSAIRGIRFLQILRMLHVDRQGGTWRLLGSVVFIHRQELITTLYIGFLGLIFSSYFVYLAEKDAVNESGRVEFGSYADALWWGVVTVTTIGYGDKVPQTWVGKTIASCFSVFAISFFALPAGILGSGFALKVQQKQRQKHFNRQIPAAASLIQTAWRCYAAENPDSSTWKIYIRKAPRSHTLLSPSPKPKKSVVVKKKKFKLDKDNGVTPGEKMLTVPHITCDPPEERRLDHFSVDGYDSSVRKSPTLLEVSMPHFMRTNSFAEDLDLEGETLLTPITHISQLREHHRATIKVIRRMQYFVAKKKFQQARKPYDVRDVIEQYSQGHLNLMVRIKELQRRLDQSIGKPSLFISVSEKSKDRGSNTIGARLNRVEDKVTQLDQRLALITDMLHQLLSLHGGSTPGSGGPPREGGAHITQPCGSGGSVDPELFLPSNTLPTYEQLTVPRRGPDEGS
In short: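 material = CHO cells stably expressing the KCNQ1 potassium channel | repeats = duplicate wells per compound | measure = percent activation between buffer and R-L3 responses | signal = FluxOR thallium-flux fluorescence, kinetic read | schedule = FluxOR dye loading 90 min, compound exposure 20 min, room temperature | control set = buffer and R-L3 controls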

SMILES	potentiation	outcome
Cc1ccc(OCC(=O)NNC(=O)C(=O)NC(C)(C)C)cc1	43% (active)	
Oc1c(Br)cc(Br)cc1C=Nc1cccnc1	48% (active)	
N#Cc1ccc(-c2nc3ccc(Br)cc3c(=O)n2O)cc1	120% (active)	
COc1ccc(C(=O)N2CCC(n3nccc3NC(=O)C3CCOC3)CC2)cc1 (stereo not given)		inactive
S=c1nn[nH]n1C12CC3CC(CC(C3)C1)C2	51.5% (active)	
Oc1c(N=NC(=S)Nc2ccccc2F)c2ccccc2n1Cc1ccccc1Cl	81.5% (active)	
Cc1[nH]n(C(N)=S)c(=O)c1N=Nc1ccc2ccccc2c1	238% (active)	
CCCCn1c(-c2csc3c2CCC(C)C3)n[nH]c1=S (stereo not given)	75.5% (active)	
O=C(NC(=S)N1CCc2ccccc21)c1ccccc1	162% (active)	
Cc1ccccc1-c1nc(-c2ccccn2)no1		inactive
O=C(CSc1nc2ccccc2s1)c1cc2ccccc2o1		inactive
Oc1ccc(CN2CCCCC2)c2cccnc12	47% (active)	
COc1ccc(-n2nc(C(=O)NCC(=O)N3CCC(C(N)=O)CC3)c3ccccc3c2=O)cc1		inactive
CN(C)c1ccc(-c2nn3c(-c4ccccc4Cl)nnc3s2)cc1		inactive
Cc1cc(C)n(CCNS(=O)(=O)c2ccccc2)n1		inactive
Cc1cc(C=NCCO)c(C)n1-c1cc(Cl)ccc1Cl		inactive
Cc1ccc(-c2nc3ccc(Cl)cc3c(=O)n2O)cc1	221% (active)	
O=C(CC(=O)c1ccccc1O)c1cccc(F)c1	50.5% (active)	
O=C(O)CCSc1ncnc2sc(-c3ccccc3)cc12	89.5% (active)	
S=c1nc2ccccc2c2nc(-c3ccccc3)[nH]n12		inactive

SMILES	potentiation	outcome
N=c1ncn(Cc2ccccc2)c2nc(SCCOc3ccccc3)[nH]c12		inactive
CC1CCCC(NC(=S)NC(=O)c2ccccc2Br)C1C (stereo not given)	29.5% (active)	
C=CCNC(=S)Nc1sc2c(c1C(=O)OCC)CC(C(C)C)OC2 (stereo not given)	132% (active)	
O=C1N(Cc2ccc(F)cc2)CCN1c1ccc(F)cc1	22% (active)	
Cc1c(C(=O)NC(=S)NCc2cccnc2)oc2ccccc12		inactive
O=C(c1ccccc1)N1CCCC(c2ccc(Cl)cc2)=N1		inactive
CCCc1cc2c(-c3ccccc3)cc(=O)oc2cc1OCc1ccc(C(=O)O)o1	73% (active)	
CSc1nsc(SCC(=O)Nc2ccccc2)n1		inactive
CN(C)S(=O)(=O)c1ccc(Cl)c(NC(=O)CN2CCCCCC2)c1		inactive
CCc1ccc(/C=N/NC(=O)Cc2cccn2C)cc1		inactive
O=C1c2cccc3cccc(c23)C(=O)N1c1cccc(O)c1		inactive
COc1cccc(C(=O)NC(=S)Nc2ccc3c4c(cccc24)CC3)c1	25.5% (active)	
CCOc1ccccc1NC(=O)C(=O)CC(=O)c1ccc(OC)cc1	64.5% (active)	
Cc1ccc2nc(C)cc(N/N=C/c3cccnc3)c2c1		inactive
CCc1nnc(NC(=O)CCC(=O)N2CCN(C3CCCCC3)CC2)s1		inactive
COc1ccccc1C(=O)Nc1ccnn1C1CCN(CCCC2CCCC2)CC1		inactive
OC(c1cc(C(F)(F)F)nc2c(Cl)cc(Cl)cc12)C1CCCCN1 (stereo not given)		inactive
CCCN(CCC)CCNC(=O)Cn1cnc2sc(C)c(S(=O)(=O)N3CCOCC3)c2c1=O		inactive
CCC(O)(CC)C(=O)NN(C(=O)CCl)c1ccccc1		inactive
COc1cc(/C=N/NC(=O)c2ccoc2C)ccc1OCCN1CCCCC1	23.5% (active)	
